From ChEMBL document CHEMBL1126177, “Synthesis and biological evaluation of N alpha-(5-deaza-5,6,7,8-tetrahydropteroyl)-L-ornithine” (J Med Chem, 1992)
One block for each compound: values may come before it.

Assays:
MCF7 [1] = test: In vitro effect on 5-methyltetrahydrofolate (5-CH3-THF) in MCF-7 cells at 100 uM (control= 0.7); Folate pools; format: functional, Homo sapiens
MCF7 [2] = test: In vitro effect on folic acid (FA) in MCF-7 cells at 100 uM (control= 0.0); Folate pools; format: functional, Homo sapiens
MCF7 [3] = test: In vitro effect on total folates in MCF-7 cells at 100 uM(control= 4.0); Folate pools; format: functional, Homo sapiens
[4] = target: Bifunctional purine biosynthesis protein ATIC (Homo sapiens) (UniProt P31939); test: Compound was evaluated for the inhibition of 5-aminoimidazole-4-carboxamide ribonucleotide transformylase obtained from human at 100 uM
Bifunctional purine biosynthesis protein ATIC (Homo sapiens), sequence (P31939 whole entry, looked up): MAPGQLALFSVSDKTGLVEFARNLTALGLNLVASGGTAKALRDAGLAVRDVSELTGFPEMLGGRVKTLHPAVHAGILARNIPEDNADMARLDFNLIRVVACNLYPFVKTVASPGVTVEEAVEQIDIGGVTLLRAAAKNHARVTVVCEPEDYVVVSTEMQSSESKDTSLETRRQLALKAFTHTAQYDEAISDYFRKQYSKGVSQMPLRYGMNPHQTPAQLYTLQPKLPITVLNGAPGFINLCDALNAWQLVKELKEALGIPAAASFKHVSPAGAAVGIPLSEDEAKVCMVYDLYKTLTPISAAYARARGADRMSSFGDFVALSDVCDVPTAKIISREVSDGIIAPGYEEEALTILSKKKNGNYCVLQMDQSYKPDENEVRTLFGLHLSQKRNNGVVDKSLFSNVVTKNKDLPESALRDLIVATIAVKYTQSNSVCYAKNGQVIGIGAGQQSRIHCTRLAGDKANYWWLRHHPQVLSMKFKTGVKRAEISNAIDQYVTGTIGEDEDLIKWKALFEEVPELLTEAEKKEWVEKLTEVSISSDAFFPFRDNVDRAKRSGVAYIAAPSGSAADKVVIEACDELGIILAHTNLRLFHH
In short: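 AICAR transformylase partially purified from human MOLT-4 cells by a modified literature procedure. Activity was followed with a continuous spectrophotometric assay.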

MCF7 [5] = test: In vitro effect on folic acid (FA) in MCF-7 cells at 50 uM (control= 0.0); Folate pools; format: functional, Homo sapiens
MCF7 [6] = test: In vitro effect on dihydrofolate (DHF) in MCF-7 cells at 100 uM (control= 0.2); Folate pools; format: functional, Homo sapiens
MCF7 [7] = test: In vitro effect on 10-formyldihydrofolate (10-CHO-DHF) in MCF-7 cells at 100 uM (control= 0.2); Folate pools; format: functional, Homo sapiens
MCF7 [8] = test: In vitro effect on dihydrofolate (DHF) in MCF-7 cells at 50 uM (control=0.2); Folate pools; format: functional, Homo sapiens
MCF7 [9] = test: In vitro effect on 10-formyltetrahydrofolate (10-CHO-THF) in MCF-7 cells at 100 uM (control= 1.7); Folate pools; format: functional, Homo sapiens
MCF7 [10] = test: In vitro effect on 10-formylfolic acid (10-CHO-FA) in MCF-7 cells at 50 uM(control= 0.1); Folate pools; format: functional, Homo sapiens
MCF7 [11] = test: In vitro effect on total folates in MCF-7 cells at 50 uM (control= 4.0); Folate pools; format: functional, Homo sapiens
MCF7 [12] = test: In vitro effect on 5-methyltetrahydrofolate (5-CH3-THF) in MCF-7 cells at 50 uM(control=0.7); Folate pools; format: functional, Homo sapiens
MCF7 [13] = test: In vitro effect on 5-formyltetrahydrofolate (5-CHO-THF) in MCF-7 cells at 50 uM(control=0.1); Folate pools; format: functional, Homo sapiens
Thymidylate synthase = Thymidylate synthase (Homo sapiens, UniProt P04818); test: Compound was evaluated for the inhibition of thymidylate synthase obtained from human; conditions: read-out: I50
Thymidylate synthase, sequence (P04818 whole entry): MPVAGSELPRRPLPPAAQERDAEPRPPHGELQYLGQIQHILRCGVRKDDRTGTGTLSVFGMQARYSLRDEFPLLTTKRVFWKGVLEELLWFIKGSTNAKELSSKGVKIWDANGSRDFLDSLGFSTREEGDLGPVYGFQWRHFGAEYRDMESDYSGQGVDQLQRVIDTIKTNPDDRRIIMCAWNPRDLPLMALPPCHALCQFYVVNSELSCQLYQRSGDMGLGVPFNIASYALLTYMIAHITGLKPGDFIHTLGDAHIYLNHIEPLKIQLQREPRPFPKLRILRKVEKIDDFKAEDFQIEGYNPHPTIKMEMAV
In short: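 Human thymidylate synthase came from an SV40-transformed fibroblast line, cloned and expressed in E. coli, and purified to homogeneity by affinity chromatography. Activity was measured by the ³H-release method.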

Dihydrofolate reductase = target: T1, Dihydrofolate reductase (Homo sapiens, UniProt P00374); test: Compound was evaluated for the inhibition of dihydrofolate reductase obtained from human; conditions: read-out: I50
T1 sequence (P00374 whole entry): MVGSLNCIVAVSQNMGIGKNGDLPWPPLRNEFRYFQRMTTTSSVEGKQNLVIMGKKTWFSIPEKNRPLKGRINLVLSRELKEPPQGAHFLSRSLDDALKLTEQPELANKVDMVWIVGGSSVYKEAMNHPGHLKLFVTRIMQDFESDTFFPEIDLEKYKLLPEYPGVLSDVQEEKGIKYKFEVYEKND

MCF7 [14] = test: In vitro effect on 10-formylfolic acid (10-CHO-FA) in MCF-7 cells at 100 uM(control= 0.1); Folate pools; format: functional, Homo sapiens
MCF7 [15] = test: In vitro effect on tetrahydrofolate (THF) in MCF-7 cells at 50 uM (control=1.0); Folate pools; format: functional, Homo sapiens
MCF7 [16] = test: In vitro effect on 10-formyldihydrofolate (10-CHO-DHF) in MCF-7 cells at 50 uM (control= 0.2); Folate pools; format: functional, Homo sapiens
MCF7 [17] = test: In vitro effect on 5-formyltetrahydrofolate (5-CHO-THF) in MCF-7 cells at 100 uM (control= 0.1); Folate pools; format: functional, Homo sapiens
MCF7 [18] = test: In vitro effect on tetrahydrofolate (THF) in MCF-7 cells at 100 uM(control= 1.0); Folate pools; format: functional, Homo sapiens
MCF7 [19] = test: In vitro effect on 10-formyltetrahydrofolate (10-CHO-THF) in MCF-7 cells at 50 uM (control= 1.7); Folate pools; format: functional, Homo sapiens
MCF7 [20] = test: In vitro effect on 5-formyltetrahydrofolate (5-CHO-THF) in MCF-7 cells at 1 uM(control= 0.1); Folate pools; format: functional, Homo sapiens
MCF7 [21] = test: In vitro effect on dihydrofolate (DHF) in MCF-7 cells at 1 uM(control= 0.2); Folate pools; format: functional, Homo sapiens
MCF7 [22] = test: In vitro effect on 5-methyltetrahydrofolate (5-CH3-THF) in MCF-7 cells at 1 uM(control= 0.7); Folate pools; format: functional, Homo sapiens
MCF7 [23] = test: In vitro effect on tetrahydrofolate (THF) in MCF-7 cells at 1 uM(control= 1.0); Folate pools; format: functional, Homo sapiens
MCF7 [24] = test: In vitro effect on 10-formylfolic acid (10-CHO-FA) in MCF-7 cells at 1 uM(control= 0.1); Folate pools; format: functional, Homo sapiens
MCF7 [25] = test: In vitro effect on 10-formyltetrahydrofolate (10-CHO-THF) in MCF-7 cells at 1 uM(control= 1.7); Folate pools; format: functional, Homo sapiens
MCF7 [26] = test: In vitro effect on 10-formyldihydrofolate (10-CHO-DHF) in MCF-7 cells at 1 uM(control= 0.2); Folate pools; format: functional, Homo sapiens
MCF7 [27] = test: In vitro effect on folic acid (FA) in MCF-7 cells at 1 uM(control= 0.0); Folate pools; format: functional, Homo sapiens
MCF7 [28] = test: In vitro effect on total folates in MCF-7 cells at 1 uM(control= 4.0); Folate pools; format: functional, Homo sapiens

inhibition [4]: 16%
IC50 (Thymidylate synthase): 470 µM
IC50 (Dihydrofolate reductase): 2 µM
SMILES: NCCCC(NC(=O)c1ccc(NCC2CNc3nc(N)nc(O)c3C2)cc1)C(=O)O (stereo not given)
Activity (MCF7 [1]): 0.6 pM (10e6*cells)-1
Activity (MCF7 [2]): 0 pM (10e6*cells)-1
Activity (MCF7 [3]): 3.9 pM (10e6*cells)-1
Activity (MCF7 [5]): 0 pM (10e6*cells)-1
Activity (MCF7 [6]): 0.2 pM (10e6*cells)-1
Activity (MCF7 [7]): 0.3 pM (10e6*cells)-1
Activity (MCF7 [8]): 0.2 pM (10e6*cells)-1
Activity (MCF7 [9]): 1.7 pM (10e6*cells)-1
Activity (MCF7 [10]): 0.2 pM (10e6*cells)-1
Activity (MCF7 [11]): 4.1 pM (10e6*cells)-1
Activity (MCF7 [12]): 0.6 pM (10e6*cells)-1
Activity (MCF7 [13]): 0.2 pM (10e6*cells)-1
Activity (MCF7 [14]): 0.1 pM (10e6*cells)-1
Activity (MCF7 [15]): 1 pM (10e6*cells)-1
Activity (MCF7 [16]): 0.3 pM (10e6*cells)-1
Activity (MCF7 [17]): 0.1 pM (10e6*cells)-1
Activity (MCF7 [18]): 0.9 pM (10e6*cells)-1
Activity (MCF7 [19]): 1.8 pM (10e6*cells)-1

SMILES: CN(Cc1cnc2nc(N)nc(N)c2n1)c1ccc(C(=O)N[C@@H](CCC(=O)O)C(=O)O)cc1 [METHOTREXATE]
Activity (MCF7 [20]): 0.1 pM (10e6*cells)-1
Activity (MCF7 [21]): 1.6 pM (10e6*cells)-1
Activity (MCF7 [22]): 0.1 pM (10e6*cells)-1
Activity (MCF7 [23]): 0.4 pM (10e6*cells)-1
Activity (MCF7 [24]): 0.3 pM (10e6*cells)-1
Activity (MCF7 [25]): 0.8 pM (10e6*cells)-1
Activity (MCF7 [26]): 0.6 pM (10e6*cells)-1
Activity (MCF7 [27]): 0.1 pM (10e6*cells)-1
Activity (MCF7 [28]): 4.1 pM (10e6*cells)-1
